Measured values taken from ChEMBL document CHEMBL1833827, “Synthesis and anticandidal activity of new triazolothiadiazine derivatives” (Eur J Med Chem, 2011).
Values after ≈ are worked out from the molar mass of the structure shown.

Key:
NIH3T3 = test: Cytotoxicity against mouse NIH/3T3 cells after 24 hrs by MTT assay; format: cell-based; settings: NIH3T3, 24 h
Procedure, shortened: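 NIH/3T3 mouse fibroblasts (ATCC) grown in DMEM with 10% fetal calf serum, penicillin and streptomycin at 37 °C in 5% CO2. Cells were seeded at 2 × 10^4 cells/mL and preincubated 24 h. Compounds went from DMSO stocks diluted in medium (final DMSO <0.1%) at 0.5–500 µg/mL for 24 h. MTT was added at 0.5 mg/mL final for 4 h at 37 °C. Formazan was dissolved in DMSO and read at 540 nm. Triplicate wells per concentration. IC50 is the concentration reducing absorbance to 50% of control, reported as mean ± SD.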

Candida albicans [1] = test: Antifungal activity against Candida albicans NRRL Y-12983 by NCCLS M27-A2 microbroth dilution method; format: functional
Candida albicans [2] = test: Antifungal activity against Candida albicans ATCC 90028 by NCCLS M27-A2 microbroth dilution method; format: functional
Candida albicans [3] = test: Antifungal activity against Candida albicans clinical isolate by NCCLS M27-A2 microbroth dilution method; format: functional
Pichia kudriavzevii = test: Antifungal activity against Candida krusei NRRL Y-7179 by NCCLS M27-A2 microbroth dilution method; format: functional
Candida parapsilosis = test: Antifungal activity against Candida parapsilosis NRRL Y-12696 by NCCLS M27-A2 microbroth dilution method; format: functional; settings: Lodderomyces parapsilosis
Candida tropicalis = test: Antifungal activity against Candida tropicalis NRRL Y-12968 by NCCLS M27-A2 microbroth dilution method; format: functional
Nakaseomyces glabratus [4] = test: Antifungal activity against Candida glabrata clinical isolate (Osmangazi university) by NCCLS M27-A2 microbroth dilution method; format: functional
Nakaseomyces glabratus [5] = test: Antifungal activity against Candida glabrata clinical isolate (Anadolu university) by NCCLS M27-A2 microbroth dilution method; format: functional

MIC (Candida albicans [1])	MIC (Candida albicans [2])	MIC (Candida albicans [3])	MIC (Pichia kudriavzevii)	MIC (Candida parapsilosis)	MIC (Candida tropicalis)	MIC (Nakaseomyces glabratus [4])	MIC (Nakaseomyces glabratus [5])	SMILES	IC50 (NIH3T3)
370 mg/L (≈ 1100 µM)	80 mg/L (≈ 238 µM)	90 mg/L (≈ 268 µM)	370 mg/L (≈ 1100 µM)	180 mg/L (≈ 535 µM)	90 mg/L (≈ 268 µM)	40 mg/L (≈ 119 µM)	180 mg/L (≈ 535 µM)	Oc1ccc(CCc2nnc3n2N=C(c2ccccc2)CS3)cc1	31.6 mg/L (≈ 93.9 µM)
750 mg/L (≈ 1970 µM)	90 mg/L (≈ 236 µM)	90 mg/L (≈ 236 µM)	180 mg/L (≈ 472 µM)	40 mg/L (≈ 105 µM)	90 mg/L (≈ 236 µM)	90 mg/L (≈ 236 µM)	90 mg/L (≈ 236 µM)	O=[N+]([O-])c1ccc(C2=Nn3c(CCc4ccc(O)cc4)nnc3SC2)cc1	307 mg/L (≈ 804 µM)
1500 mg/L (≈ 4230 µM)	1500 mg/L (≈ 4230 µM)	180 mg/L (≈ 508 µM)	180 mg/L (≈ 508 µM)	1500 mg/L (≈ 4230 µM)	1500 mg/L (≈ 4230 µM)	1500 mg/L (≈ 4230 µM)	370 mg/L (≈ 1040 µM)	Oc1ccc(CCc2nnc3n2N=C(c2ccc(F)cc2)CS3)cc1	367 mg/L (≈ 1030 µM)
1500 mg/L (≈ 4040 µM)	750 mg/L (≈ 2020 µM)	750 mg/L (≈ 2020 µM)	750 mg/L (≈ 2020 µM)	370 mg/L (≈ 998 µM)	750 mg/L (≈ 2020 µM)	750 mg/L (≈ 2020 µM)	750 mg/L (≈ 2020 µM)	Oc1ccc(CCc2nnc3n2N=C(c2ccc(Cl)cc2)CS3)cc1	86.7 mg/L (≈ 234 µM)
1500 mg/L (≈ 4280 µM)	750 mg/L (≈ 2140 µM)	750 mg/L (≈ 2140 µM)	370 mg/L (≈ 1060 µM)	370 mg/L (≈ 1060 µM)	1500 mg/L (≈ 4280 µM)	750 mg/L (≈ 2140 µM)	750 mg/L (≈ 2140 µM)	Cc1ccc(C2=Nn3c(CCc4ccc(O)cc4)nnc3SC2)cc1	400 mg/L (≈ 1140 µM)
180 mg/L (≈ 551 µM)	90 mg/L (≈ 276 µM)	90 mg/L (≈ 276 µM)	180 mg/L (≈ 551 µM)	370 mg/L (≈ 1130 µM)	180 mg/L (≈ 551 µM)	90 mg/L (≈ 276 µM)	90 mg/L (≈ 276 µM)	c1ccc(C2=Nn3c(CCC4CCCCC4)nnc3SC2)cc1	433 mg/L (≈ 1330 µM)
90 mg/L (≈ 242 µM)	90 mg/L (≈ 242 µM)	90 mg/L (≈ 242 µM)	180 mg/L (≈ 485 µM)	180 mg/L (≈ 485 µM)	180 mg/L (≈ 485 µM)	90 mg/L (≈ 242 µM)	90 mg/L (≈ 242 µM)	O=[N+]([O-])c1ccc(C2=Nn3c(CCC4CCCCC4)nnc3SC2)cc1	210 mg/L (≈ 565 µM)
90 mg/L (≈ 261 µM)	90 mg/L (≈ 261 µM)	370 mg/L (≈ 1070 µM)	90 mg/L (≈ 261 µM)	370 mg/L (≈ 1070 µM)	750 mg/L (≈ 2180 µM)	370 mg/L (≈ 1070 µM)	90 mg/L (≈ 261 µM)	Fc1ccc(C2=Nn3c(CCC4CCCCC4)nnc3SC2)cc1	106 mg/L (≈ 308 µM)
40 mg/L (≈ 111 µM)	40 mg/L (≈ 111 µM)	180 mg/L (≈ 499 µM)	370 mg/L (≈ 1030 µM)	20 mg/L (≈ 55.4 µM)	90 mg/L (≈ 249 µM)	90 mg/L (≈ 249 µM)	40 mg/L (≈ 111 µM)	Clc1ccc(C2=Nn3c(CCC4CCCCC4)nnc3SC2)cc1	103 mg/L (≈ 285 µM)
90 mg/L (≈ 264 µM)	180 mg/L (≈ 529 µM)	90 mg/L (≈ 264 µM)	180 mg/L (≈ 529 µM)	370 mg/L (≈ 1090 µM)	750 mg/L (≈ 2200 µM)	90 mg/L (≈ 264 µM)	180 mg/L (≈ 529 µM)	Cc1ccc(C2=Nn3c(CCC4CCCCC4)nnc3SC2)cc1	198 mg/L (≈ 582 µM)

SMILES	MIC (Candida albicans [1])	MIC (Candida albicans [2])	MIC (Candida albicans [3])	MIC (Pichia kudriavzevii)	MIC (Candida parapsilosis)	MIC (Candida tropicalis)	MIC (Nakaseomyces glabratus [4])	MIC (Nakaseomyces glabratus [5])	IC50 (NIH3T3)
CC(=O)N1CCN(c2ccc(OCC3COC(Cn4ccnc4)(c4ccc(Cl)cc4Cl)O3)cc2)CC1 (stereo not drawn) [KETOCONAZOLE]	15 mg/L (≈ 28.2 µM)	30 mg/L (≈ 56.5 µM)	30 mg/L (≈ 56.5 µM)	3 mg/L (≈ 5.65 µM)	7 mg/L (≈ 13.2 µM)	3 mg/L (≈ 5.65 µM)	15 mg/L (≈ 28.2 µM)	7 mg/L (≈ 13.2 µM)	–
